Results taken from ChEMBL document CHEMBL1240306, “Allosteric inhibitors of Bcr-abl-dependent cell proliferation” (Nat Chem Biol, 2006).
The source made the active and inactive calls. The calls are words filed in the database; no cut-off is given here.

How the values were obtained:
[1] = biological target: Tyrosine-protein kinase ABL1 (Homo sapiens) (UniProt P00519); test: Binding affinity to phosphorylated human recombinant abl
How it was run: (§1)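 Recombinant human abl (1 μg), either Src-phosphorylated or tyrosine phosphatase-treated, incubated 1 h at 4 °C with immobilized GNF-3 resin; after five washes bound protein eluted by boiling in Laemmli buffer and detected by SDS-PAGE/anti-abl immunoblot. Immobilized methyl analogue used as control matrix.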

[2] = biological target: Tyrosine-protein kinase ABL1 (Homo sapiens) (UniProt P00519); test: Binding affinity to dephosphorylated human recombinant abl; how it was run: as §1
[3] = biological target: Tyrosine-protein kinase ABL1 (Homo sapiens) (UniProt P00519); test: Displacement of abl from GNF2 resin using affinity chromatography at 1000 uM by competition binding assay
[4] = Cytotoxic activity against mouse 32D Bcr-abl negative cells
[5] = Cytotoxic activity against mouse 32D cells transfected with p210 Bcr-abl; type: cell-based

Chain of Tyrosine-protein kinase ABL1 (Homo sapiens) (P00519 whole entry): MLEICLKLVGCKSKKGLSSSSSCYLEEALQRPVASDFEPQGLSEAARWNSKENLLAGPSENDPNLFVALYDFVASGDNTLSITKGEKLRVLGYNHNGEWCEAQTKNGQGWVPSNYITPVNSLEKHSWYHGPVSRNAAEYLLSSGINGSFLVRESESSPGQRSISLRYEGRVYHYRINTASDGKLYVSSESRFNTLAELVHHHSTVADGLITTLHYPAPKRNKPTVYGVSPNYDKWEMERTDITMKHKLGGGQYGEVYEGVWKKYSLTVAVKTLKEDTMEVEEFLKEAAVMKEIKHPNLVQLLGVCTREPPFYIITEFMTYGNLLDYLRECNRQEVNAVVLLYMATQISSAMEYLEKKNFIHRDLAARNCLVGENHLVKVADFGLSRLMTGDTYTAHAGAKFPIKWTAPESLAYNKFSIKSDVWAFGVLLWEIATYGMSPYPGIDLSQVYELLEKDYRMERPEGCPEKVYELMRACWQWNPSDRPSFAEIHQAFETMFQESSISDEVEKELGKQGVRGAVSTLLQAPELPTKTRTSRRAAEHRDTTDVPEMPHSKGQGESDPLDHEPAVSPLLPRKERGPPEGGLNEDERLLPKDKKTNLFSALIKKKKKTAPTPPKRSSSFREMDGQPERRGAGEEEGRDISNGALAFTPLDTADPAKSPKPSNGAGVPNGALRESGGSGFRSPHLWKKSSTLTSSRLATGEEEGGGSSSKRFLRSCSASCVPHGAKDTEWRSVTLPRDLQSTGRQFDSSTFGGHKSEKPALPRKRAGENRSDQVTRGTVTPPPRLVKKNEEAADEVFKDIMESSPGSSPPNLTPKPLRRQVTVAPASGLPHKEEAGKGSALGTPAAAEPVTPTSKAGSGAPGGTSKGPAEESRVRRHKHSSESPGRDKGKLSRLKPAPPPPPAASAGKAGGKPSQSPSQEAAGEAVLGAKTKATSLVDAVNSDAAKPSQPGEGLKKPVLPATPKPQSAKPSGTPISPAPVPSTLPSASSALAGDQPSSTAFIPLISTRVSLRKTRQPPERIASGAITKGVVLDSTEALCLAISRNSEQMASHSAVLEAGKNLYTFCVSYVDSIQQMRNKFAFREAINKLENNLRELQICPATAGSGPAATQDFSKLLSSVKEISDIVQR

Compound: NCCOCCOCCOCCOCCOCCNC(=O)c1cccc(-c2cc(Nc3ccc(OC(F)(F)F)cc3)ncn2)c1
- Activity [1]: Active
- Activity [2]: Active

Compound: Nc1ncnc2c1ncn2[C@@H]1O[C@H](COP(=O)(O)OP(=O)(O)OP(=O)(O)O)[C@@H](O)[C@H]1O
- Activity [3]: Active

Compound: FC(F)(F)Oc1ccc(Nc2cc(NCCN3CCOCC3)ncn2)cc1
- IC50 [4]: > 40000 nM
- IC50 [5]: 400 nM
